This sample holds only a part of the variants without activity.
B1: tRNA (parent)
chain: GUUCCGUUGGCGUAAUGGUAACGCGUCUCCCUCCUAAGGAGAAGACUGCGGGUUCGAGUCCCGUACGGAACG

Variants of: B1
Test: yeast fitness relative to wild type (ratio to wild type); higher = fitter; tRNA-Arg(CCU), competitive growth, 37 C, YPD
In short: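 A pool of Saccharomyces cerevisiae strains, each with a tRNA-Arg(CCU) gene variant at the native genomic locus, was competed in YPD at 37°C for 24 hours across six parallel replicates. The variants had been chemically synthesised at a 3% per-site mutation rate over 69 sites, and gene amplicons before and after competition were read by 100-nucleotide paired-end sequencing. Darwinian fitness relative to wild type rested on changes in genotype frequencies. Genotypes required ≥ 100 starting reads, and estimates < 0.5 were set to 0.5.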

| Variant | yeast fitness |
| --- | --- |
| GUUCCGUUGGCGUAAUGGUAACGCGUCUCCCUCCUAAGGAGAAGACUGCGGGUUCGUGUCCCGUACGGCACG | 0.69 |
| GUUCCGUUGGCGUAAUGGUAACGCGUCUCCCUCCUAAGGAGAAGACUGCGGGUUCGUGUCCCGUACGGGCCG | ≤ 0.5 |
| GUUCCGUUGGCGUAAUGGUAACGCGUCUCCCUCCUAAGGAGAAGACUGCGGGUUCGUGUCCCGUACGGUACG | 0.668 |
| GUUCCGUUGGCGUAAUGGUAACGCGUCUCCCUCCUAAGGAGAAGACUGCGGGUUCGUGUCCCGUACGGUCCG | ≤ 0.5 |
| GUUCCGUUGGCGUAAUGGUAACGCGUCUCCCUCCUAAGGAGAAGACUGCGGGUUCGUGUCCCGUACGGAGCG | 0.753 |
| GUUCCGUUGGCGUAAUGGUAACGCGUCUCCCUCCUAAGGAGAAGACUGCGGGUUCGUGUACCGUACGGAACG | 0.54 |
| GUUCCGUUGGCGUAAUGGUAACGCGUCUCCCUCCUAAGGAGAAGACUGCGGGUUCGUGUGCCGUACGGAACG | 0.532 |
| GUUCCGUUGGCGUAAUGGUAACGCGUCUCCCUCCUAAGGAGAAGACUGCGGGUUCGUGUGCCGUACACAACG | ≤ 0.5 |
| GUUCCGUUGGCGUAAUGGUAACGCGUCUCCCUCCUAAGGAGAAGACUGCGGGUUCGUGUGCCGUACGCAACG | 0.532 |
| GUUCCGUUGGCGUAAUGGUAACGCGUCUCCCUCCUAAGGAGAAGACUGCGGGUUCGUGUCACGUACGGAACG | 0.528 |
| GUUCCGUUGGCGUAAUGGUAACGCGUCUCCCUCCUAAGGAGAAGACUGCGGGUUCGUGUCGCGUACGGAACG | 0.592 |
| GUUCCGUUGGCGUAAUGGUAACGCGUCUCCCUCCUAAGGAGAAGACUGCGGGUUCGUGUCCUGUACGGAACG | 0.617 |
| GUUCCGUUGGCGUAAUGGUAACGCGUCUCCCUCCUAAGGAGAAGACUGCGGGUUCGUGUCCCAUACGGAACG | 0.681 |
| GUUCCGUUGGCGUAAUGGUAACGCGUCUCCCUCCUAAGGAGAAGACUGCGGGUUCGUGUCCCGUACAGAACG | 0.84 |
| GUUCCGUUGGCGUAAUGGUAACGCGUCUCCCUCCUAAGGAGAAGACUGCGGGUUCGUGUCCCGUACGAAACG | 0.658 |
| GUUCCGUUGGCGUAAUGGUAACGCGUCUCCCUCCUAAGGAGAAGACUGCGGGUUCGUGUCCCGUACGUAACG | 0.769 |
| GUUCCGUUGGCGUAAUGGUAACGCGUCUCCCUCCUAAGGAGAAGACUGCGGGUUCGUGACCCGUACGGCACG | 0.654 |
| GUUCCGUUGGCGUAAUGGUAACGCGUCUCCCUCCUAAGGAGAAGACUGCGGGUUCGUGUCCCGCACGGAACG | 0.783 |
| GUUCCGUUGGCGUAAUGGUAACGCGUCUCCCUCCUAAGGAGAAGACUGCGGGUUCGAAUCCCGUACGGAACG | 0.981 |

| Variant | yeast fitness |
| --- | --- |
| GUUCCGUUGGCGUAAUGGUAACGCGUCUCCCUCCUAAGGAGAAGACUGCGGGUUCGAAUCCCGUCCGGAACG | 1.05 |
| GUUCCGUUGGCGUAAUGGUAACGCGUCUCCCUCCUAAGGAGAAGACUGCGGGUUCGAAUCCCGUGCGGAACG | 0.965 |
| GUUCCGUUGGCGUAAUGGUAACGCGUCUCCCUCCUAAGGAGAAGACUGCGGGUUCGAAUCCCGUACGGACCG | 1.01 |
| GUUCCGUUGGCGUAAUGGUAACGCGUCUCCCUCCUAAGGAGAAGACUGCGGGUUCGAAUCCCGUACGGAGCG | 0.949 |
| GUUCCGUUGGCGUAAUGGUAACGCGUCUCCCUCCUAAGGAGAAGACUGCGGGUUCGAAUCGCGUACGGAUCG | 0.749 |
| GUUCCGUUGGCGUAAUGGUAACGCGUCUCCCUCCUAAGGAGAAGACUGCGGGUUCGAAUCUCGUACGGAACG | 1.03 |
| GUUCCGUUGGCGUAAUGGUAACGCGUCUCCCUCCUAAGGAGAAGACUGCGGGUUCGAAUCUCGUACGGAGCG | 1.02 |
| GUUCCGUUGGCGUAAUGGUAACGCGUCUCCCUCCUAAGGAGAAGACUGCGGGUUCGAAUCCAGUACGGAACG | 0.904 |
| GUUCCGUUGGCGUAAUGGUAACGCGUCUCCCUCCUAAGGAGAAGACUGCGGGUUCGAAUCCUGUACGGAACG | 1.07 |
| GUUCCGUUGGCGUAAUGGUAACGCGUCUCCCUCCUAAGGAGAAGACUGCGGGUUCGAAUCCCGUAGGGAACG | 0.943 |
| GUUCCGUUGGCGUAAUGGUAACGCGUCUCCCUCCUAAGGAGAAGACUGCGGGUUCGAAUCCCAUACGGAACG | 0.954 |
| GUUCCGUUGGCGUAAUGGUAACGCGUCUCCCUCCUAAGGAGAAGACUGCGGGUUCGAAUCCCAUCCGGAACG | 0.584 |
| GUUCCGUUGGCGUAAUGGUAACGCGUCUCCCUCCUAAGGAGAAGACUGCGGGUUCGAAUCCCCUACGGAACG | 0.784 |
| GUUCCGUUGGCGUAAUGGUAACGCGUCUCCCUCCUAAGGAGAAGACUGCGGGUUCGAAUCCCGUACCGCACG | 0.542 |
| GUUCCGUUGGCGUAAUGGUAACGCGUCUCCCUCCUAAGGAGAAGACUGCGGGUUCGAAUCCCGUACUGAACG | 0.804 |
| GUUCCGUUGGCGUAAUGGUAACGCGUCUCCCUCCUAAGGAGAAGACUGCGGGUUCGAAUCCCGUACGUAACG | 0.835 |
| GUUCCGUUGGCGUAAUGGUAACGCGUCUCCCUCCUAAGGAGAAGACUGCGGGUUCGAAUCCCGUACGUAGCG | 0.601 |
| GUUCCGUUGGCGUAAUGGUAACGCGUCUCCCUCCUAAGGAGAAGACUGCGGGUUCGAACCCCGUACGGAACG | 0.971 |
| GUUCCGUUGGCGUAAUGGUAACGCGUCUCCCUCCUAAGGAGAAGACUGCGGGUUCGAAUCCCGCACGGAACG | 0.976 |

Source: the RNAGym collection of RNA variant scans (doi:10.1126/science.aae0568)
